# Assay results taken from ChEMBL document CHEMBL2434966, “Novel N-4-piperazinyl-ciprofloxacin-chalcone hybrids: synthesis, physicochemical properties, anticancer and topoisomerase I and II inhibitory activity” (Eur J Med Chem, 2013).
# Key:
# Type in all cases: functional
# [1] = system: MDA-MB-231; assay: Growth inhibition of human MDA-MB-231 cells after 48 hrs by sulforhodamine B assay; conditions: MDA-MB-231, 48 h
# Procedure, shortened: (§1)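 NCI 60-panel five-dose test at 10-fold dilutions, 10^-4 to 10^-8 M, with 48 h continuous exposure and SRB protein read-out. Percent growth derived from time-zero, untreated-control and treated absorbances. GI50 is the concentration where [(Ti-Tz)/(C-Tz)]×100 = 50. TGI is taken at Ti = Tz. LC50 is taken at [(Ti-Tz)/Tz]×100 = -50.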
# [2] = system: UO-31; assay: Growth inhibition of human UO31 cells after 48 hrs by sulforhodamine B assay; conditions: UO-31, 48 h
# Procedure, shortened: (§2)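 NCI 60-cell panel, five concentrations (10-fold dilutions, 0.01–100 µM), 48 h continuous exposure; SRB protein stain read spectrophotometrically. Percent growth from time-zero, untreated-control and treated absorbances. GI50 is the concentration giving 50% lower net protein increase than control. Values beyond the tested range are reported as more or less than the highest or lowest concentration.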
# [3] = system: OVCAR-3; assay: Growth inhibition of human OVCAR3 cells after 48 hrs by sulforhodamine B assay; conditions: OVCAR-3, 48 h; for CC50: read-out: LC50 (the source's name)
# Procedure, shortened: (§3)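 NCI five-dose screen on the full 60-cell-line panel. Cells were given 10-fold dilutions from 10^-4 to 10^-8 M with continuous 48 h exposure, and growth was read by SRB staining. Percent growth was taken from time-zero, control and treated absorbances. GI50, TGI and LC50 were then derived, the GI50 being the concentration that gives a 50% lower net protein increase than control.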
# [4] = system: IGROV-1; assay: Growth inhibition of human IGROV1 cells after 48 hrs by sulforhodamine B assay; conditions: IGROV-1, 48 h; procedure, shortened: as §1
# [5] = system: UACC-62; assay: Growth inhibition of human UACC62 cells after 48 hrs by sulforhodamine B assay; conditions: UACC-62, 48 h; procedure, shortened: as §2
# [6] = system: UACC-257; assay: Growth inhibition of human UACC257 cells after 48 hrs by sulforhodamine B assay; conditions: UACC-257, 48 h; for CC50: read-out: LC50 (the source's name); procedure, shortened: as §2
# [7] = system: SK-MEL-28; assay: Growth inhibition of human SK-MEL-28 cells after 48 hrs by sulforhodamine B assay; conditions: SK-MEL-28, 48 h; for CC50: read-out: LC50 (the source's name); procedure, shortened: as §3
# [8] = system: LOX IMVI; assay: Growth inhibition of human LOXIMVI cells after 48 hrs by sulforhodamine B assay; procedure, shortened: as §1
# [9] = system: Malme-3M; assay: Growth inhibition of human MALME-3M cells after 48 hrs by sulforhodamine B assay; procedure, shortened: as §1
# [10] = system: SF-539; assay: Growth inhibition of human SF539 cells after 48 hrs by sulforhodamine B assay; conditions: SF-539, 48 h; for CC50: read-out: LC50 (the source's name); procedure, shortened: as §3
# [11] = system: HCT-15; assay: Growth inhibition of human HCT15 cells after 48 hrs by sulforhodamine B assay; conditions: HCT-15, 48 h; procedure, shortened: as §1
# [12] = system: CCRF-CEM; assay: Growth inhibition of human CCRF-CEM cells after 48 hrs by sulforhodamine B assay; procedure, shortened: as §1
# [13] = system: ACHN; assay: Growth inhibition of human ACHN cells assessed as cell growth at 10^-5 M after 48 hrs by sulforhodamine B assay; conditions: read-out: Activity
# Procedure, shortened: (§4)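 NCI 60-cell-line primary screen. Single concentration of 10^-5 M, 48 h incubation. End point by sulforhodamine B protein staining read spectrophotometrically. Reported as percent growth of treated cells relative to untreated control cells.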
# [14] = Growth inhibition of human NCI-ADR-RES cells assessed as cell growth at 10^-5 M after 48 hrs by sulforhodamine B assay; conditions: read-out: Activity
# Procedure, shortened: (§5)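 NCI 60-cell-line primary one-dose screen. Cells were exposed to a single 10^-5 M concentration for 48 h. The end point was sulforhodamine B protein staining, read spectrophotometrically. Results are reported as percent growth of treated cells relative to untreated control cells.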
# [15] = system: SK-OV-3; assay: Growth inhibition of human SKOV3 cells assessed as cell growth at 10^-5 M after 48 hrs by sulforhodamine B assay; conditions: SK-OV-3, 48 h, read-out: Activity; procedure, shortened: as §5
# [16] = system: IGROV-1; assay: Growth inhibition of human IGROV1 cells assessed as cell growth at 10^-5 M after 48 hrs by sulforhodamine B assay; conditions: IGROV-1, 48 h, read-out: Activity; procedure, shortened: as §4
# [17] = system: UACC-257; assay: Growth inhibition of human UACC257 cells assessed as cell growth at 10^-5 M after 48 hrs by sulforhodamine B assay; conditions: UACC-257, 48 h, read-out: Activity
# Procedure, shortened: (§6)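 NCI primary one-dose screen: single concentration of 10^-5 M added to culture, 48 h incubation, SRB protein-dye endpoint. Percent growth of treated cells measured spectrophotometrically against untreated controls.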
# [18] = system: UACC-62; assay: Growth inhibition of human UACC62 cells assessed as cell growth at 10^-5 M after 48 hrs by sulforhodamine B assay; conditions: UACC-62, 48 h, read-out: Activity; procedure, shortened: as §6
# [19] = system: SK-MEL-28; assay: Growth inhibition of human SK-MEL-28 cells assessed as cell growth at 10^-5 M after 48 hrs by sulforhodamine B assay; conditions: SK-MEL-28, 48 h, read-out: Activity; procedure, shortened: as §5
# [20] = system: M14; assay: Growth inhibition of human M14 cells assessed as cell growth at 10^-5 M after 48 hrs by sulforhodamine B assay; conditions: M14, 48 h, read-out: Activity; procedure, shortened: as §4
# [21] = system: SNB-75; assay: Growth inhibition of human SNB75 cells assessed as cell growth at 10^-5 M after 48 hrs by sulforhodamine B assay; conditions: SNB-75, 48 h, read-out: Activity; procedure, shortened: as §6
# [22] = Growth inhibition of human HCC2998 cells assessed as cell growth at 10^-5 M after 48 hrs by sulforhodamine B assay; conditions: HCC 2998, 48 h, read-out: Activity; procedure, shortened: as §4
# [23] = system: NCI-H522; assay: Growth inhibition of human NCI-H522 cells assessed as cell growth at 10^-5 M after 48 hrs by sulforhodamine B assay; conditions: NCI-H522, 48 h, read-out: Activity; procedure, shortened: as §5
# [24] = system: HOP-92; assay: Growth inhibition of human HOP92 cells assessed as cell growth at 10^-5 M after 48 hrs by sulforhodamine B assay; conditions: HOP-92, 48 h, read-out: Activity; procedure, shortened: as §4
# [25] = system: NCI-H226; assay: Growth inhibition of human NCI-H226 cells assessed as cell growth at 10^-5 M after 48 hrs by sulforhodamine B assay; conditions: NCI-H226, 48 h, read-out: Activity; procedure, shortened: as §5
# [26] = system: HOP-62; assay: Growth inhibition of human HOP62 cells assessed as cell growth at 10^-5 M after 48 hrs by sulforhodamine B assay; conditions: HOP-62, 48 h, read-out: Activity; procedure, shortened: as §4
smiles,measurement,setting,value
O=C(CN1CCN(c2cc3c(cc2F)c(=O)c(C(=O)O)cn3C2CC2)CC1)Nc1ccc(C(=O)/C=C/c2ccccc2)cc1,GI50,[1],1.84 µM
same,LC50 (50% lethal concentration),[1],> 100 µM
same,TGI,[1],5.13 µM
same,GI50,[2],2.78 µM
same,LC50 (concentration killing 50% of cells),[2],> 100 µM
same,TGI,[2],45.4 µM
same,GI50,[3],3.64 µM
same,TGI,[3],> 100 µM
same,CC50,[3],> 100 µM
same,GI50,[4],3.67 µM
same,LC50 (concentration giving 50% net cell kill),[4],> 100 µM
same,TGI,[4],> 100 µM
same,GI50,[5],3.71 µM
same,LC50,[5],> 100 µM
same,TGI,[5],> 100 µM
same,GI50,[6],3.9 µM
same,TGI,[6],90.8 µM
same,CC50,[6],> 100 µM
same,GI50,[7],18.8 µM
same,TGI,[7],> 100 µM
same,CC50,[7],> 100 µM
same,GI50,[8],2.32 µM
same,LC50 (concentration killing 50% of starting cells),[8],> 100 µM
same,TGI,[8],> 100 µM
same,GI50,[9],2.89 µM
same,LC50,[9],> 100 µM
same,TGI,[9],8.87 µM
same,GI50,[10],3.6 µM
same,TGI,[10],> 100 µM
same,CC50,[10],> 100 µM
same,GI50,[11],3.68 µM
same,LC50 (concentration giving 50% net cell kill),[11],> 100 µM
same,TGI,[11],> 100 µM
same,GI50,[12],4.09 µM
same,LC50 (concentration giving 50% net cell kill),[12],> 100 µM
same,TGI,[12],> 100 µM
same,growth at 10 µM,[13],40%
same,growth at 10 µM,[14],93.5%
same,growth at 10 µM,[15],93.6%
same,growth at 10 µM,[16],42.9%
same,growth at 10 µM,[17],61.1%
same,growth at 10 µM,[18],35.5%
same,growth at 10 µM,[19],85.7%
same,growth at 10 µM,[20],31.9%
same,growth at 10 µM,[21],61.8%
same,growth at 10 µM,[22],70.1%
same,growth at 10 µM,[23],10.6%
same,growth at 10 µM,[24],14.9%
same,growth at 10 µM,[25],57.4%
same,growth at 10 µM,[26],59.4%
COc1cc(/C=C/C(=O)c2ccc(NC(=O)CN3CCN(c4cc5c(cc4F)c(=O)c(C(=O)O)cn5C4CC4)CC3)cc2)cc(OC)c1OC,GI50,[1],0.51 µM
same,LC50 (50% lethal concentration),[1],> 100 µM
same,GI50,[2],1.17 µM
same,LC50 (concentration killing 50% of cells),[2],> 100 µM
same,TGI,[2],6.8 µM
same,GI50,[3],0.29 µM
same,TGI,[3],0.92 µM
same,CC50,[3],9.04 µM
same,GI50,[4],0.4 µM
same,LC50 (concentration giving 50% net cell kill),[4],8.43 µM
same,TGI,[4],1.72 µM
same,GI50,[5],0.8 µM
same,LC50,[5],27.9 µM
same,TGI,[5],3.63 µM
same,GI50,[6],1.42 µM
same,TGI,[6],65.4 µM
same,CC50,[6],> 100 µM
same,GI50,[7],1.1 µM
same,TGI,[7],17 µM
same,CC50,[7],98.2 µM
same,GI50,[8],0.53 µM
same,LC50 (concentration killing 50% of starting cells),[8],> 100 µM
same,TGI,[8],2.65 µM
same,GI50,[9],1.81 µM
same,LC50,[9],> 100 µM
same,TGI,[9],7.65 µM
same,GI50,[10],0.49 µM
same,TGI,[10],2.62 µM
same,CC50,[10],> 100 µM
same,GI50,[11],0.45 µM
same,LC50 (concentration giving 50% net cell kill),[11],> 100 µM
same,TGI,[11],> 100 µM
same,GI50,[12],0.32 µM
same,LC50 (concentration giving 50% net cell kill),[12],> 100 µM
same,growth at 10 µM,[13],10.8%
same,growth at 10 µM,[14],98.2%
same,growth at 10 µM,[15],33.3%
same,growth at 10 µM,[16],-1.19%
same,growth at 10 µM,[17],30.8%
same,growth at 10 µM,[18],-23.5%
same,growth at 10 µM,[19],34%
same,growth at 10 µM,[20],-14.1%
same,growth at 10 µM,[21],76.6%
same,growth at 10 µM,[22],-11.6%
same,growth at 10 µM,[23],-71.5%
same,growth at 10 µM,[24],-1.75%
same,growth at 10 µM,[25],-9.81%
same,growth at 10 µM,[26],4.38%
